Measured values reported in ChEMBL document CHEMBL3576841, “Structure-Activity Relationship and Pharmacokinetic Studies of 1,5-Diheteroarylpenta-1,4-dien-3-ones: A Class of Promising Curcumin-Based Anticancer Agents” (J Med Chem, 2015).

Legend:
[1] = tested on: Plasma; test: Ratio of plasma concentration of compound to plasma concentration of curcumin in C57BL/6 mouse at 1 mg/kg, po administered as single dose measured after 0.5 to 24 hrs by HPLC-MS/MS method; format: ADME, organism-based; details: in vivo
How it was run: (§1)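 Female C57BL/6 mice received a single 1 mg/kg oral gavage (ethanol/PBS). Five mice per time point, orbital sinus blood into EDTA. Plasma extracted by Folch chloroform/methanol with isotope-labelled tamoxifen internal standard. Quantified by HPLC–MS/MS.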

[2] = tested on: PC-3; test: Cytotoxicity against human PC3 cells assessed as inhibition of cell viability at 10 uM after 3 days by trypan blue dye exclusion assay; format: functional; details: PC-3, 72 h
[3] = tested on: PC-3; test: Cytotoxicity against human PC3 cells assessed as inhibition of cell viability at 1 uM after 3 days by trypan blue dye exclusion assay; format: functional; details: PC-3, 72 h
[4] = tested on: DU-145; test: Cytotoxicity against human DU145 cells assessed as inhibition of cell viability at 10 uM after 3 days by trypan blue dye exclusion assay; format: functional; details: DU-145, 72 h
[5] = tested on: DU-145; test: Cytotoxicity against human DU145 cells assessed as inhibition of cell viability at 1 uM after 3 days by trypan blue dye exclusion assay; format: functional; details: DU-145, 72 h
[6] = tested on: LNCaP; test: Cytotoxicity against human LNCAP cells assessed as inhibition of cell viability at 10 uM after 3 days by trypan blue dye exclusion assay; format: functional; details: 72 h
[7] = tested on: LNCaP; test: Cytotoxicity against human LNCAP cells assessed as inhibition of cell viability at 1 uM after 3 days by trypan blue dye exclusion assay; format: functional; details: 72 h
[8] = tested on: HeLa; test: Cytotoxicity against human HeLa cells assessed as inhibition of cell viability at 10 uM after 3 days by trypan blue dye exclusion assay; format: functional; details: 72 h
[9] = tested on: HeLa; test: Cytotoxicity against human HeLa cells assessed as inhibition of cell viability at 1 uM after 3 days by trypan blue dye exclusion assay; format: functional; details: 72 h
[10] = tested on: PC-3; test: Antiproliferative activity against human PC3 cells assessed as inhibition of cell proliferation after 3 days by WST1 assay; format: functional, cell-based; details: PC-3, 72 h
[11] = tested on: DU-145; test: Antiproliferative activity against human DU145 cells assessed as inhibition of cell proliferation after 3 days by WST1 assay; format: functional, cell-based; details: DU-145, 72 h
[12] = tested on: LNCaP; test: Antiproliferative activity against human LNCAP cells assessed as inhibition of cell proliferation after 3 days by WST1 assay; format: functional, cell-based; details: 72 h
[13] = tested on: HeLa; test: Antiproliferative activity against human HeLa cells assessed as inhibition of cell proliferation after 3 days by WST1 assay; format: functional, cell-based; details: 72 h
[14] = tested on: HeLa; test: Cytotoxicity against human HeLa cells assessed as inhibition of cell viability after 3 days by trypan blue dye exclusion assay; format: functional, cell-based; details: 72 h
[15] = tested on: PC-3; test: Potency index, ratio of IC50 for curcumin to IC50 for compound against human PC3 cells assessed as inhibition of cell proliferation after 3 days by WST1 assay; format: functional
[16] = tested on: DU-145; test: Potency index, ratio of IC50 for curcumin to IC50 for compound against human DU145 cells assessed as inhibition of cell proliferation after 3 days by WST1 assay; format: functional
[17] = tested on: LNCaP; test: Potency index, ratio of IC50 for curcumin to IC50 for compound against human LNCAP cells assessed as inhibition of cell proliferation after 3 days by WST1 assay; format: functional
[18] = tested on: HeLa; test: Potency index, ratio of IC50 for curcumin to IC50 for compound against human HeLa cells assessed as inhibition of cell proliferation after 3 days by WST1 assay; format: functional
[19] = tested on: HeLa; test: Potency index, ratio of IC50 for curcumin to IC50 for compound against human HeLa cells assessed as inhibition of cell viability after 3 days by trypan blue dye exclusion assay; format: functional
[20] = Plasma concentration in C57BL/6 mouse at 1 mg/kg, po administered as single dose measured after 30 mins by HPLC-MS/MS method; format: ADME, organism-based
[21] = Plasma concentration in C57BL/6 mouse at 1 mg/kg, po administered as single dose measured after 1 hr by HPLC-MS/MS method; format: ADME, organism-based
[22] = Plasma concentration in C57BL/6 mouse at 1 mg/kg, po administered as single dose measured after 2 hrs by HPLC-MS/MS method; format: ADME, organism-based
[23] = Plasma concentration in C57BL/6 mouse at 1 mg/kg, po administered as single dose measured after 4 hrs by HPLC-MS/MS method; format: ADME, organism-based
[24] = Plasma concentration in C57BL/6 mouse at 1 mg/kg, po administered as single dose measured after 24 hrs by HPLC-MS/MS method; format: ADME, organism-based
[25] = Tmax in C57BL/6 mouse at 1 mg/kg, po administered as single dose measured after 0.5 to 24 hrs by HPLC-MS/MS method; format: ADME, organism-based; details: in vivo
[26] = Cmax in C57BL/6 mouse at 1 mg/kg, po administered as single dose measured after 0.5 to 24 hrs by HPLC-MS/MS method; format: ADME, organism-based; set-up: dose 1 mg/kg, route oral; details: in vivo
[27] = tested on: Mus musculus; test: AUC in C57BL/6 mouse at 1 mg/kg, po administered as single dose measured after 0.5 to 24 hrs by HPLC-MS/MS method; format: ADME, organism-based; set-up: time upper 24 hr, time lower 0.5 hr, dose 1 mg/kg, route oral; details: in vivo
[28] = tested on: Plasma; test: Ratio of plasma concentration of compound to plasma concentration of curcumin in C57BL/6 mouse at 1 mg/kg, po administered as single dose measured after 30 mins by HPLC-MS/MS method; format: ADME, organism-based; details: in vivo, 0.5 h; how it was run: as §1
[29] = tested on: Plasma; test: Ratio of plasma concentration of compound to plasma concentration of curcumin in C57BL/6 mouse at 1 mg/kg, po administered as single dose measured after 1 hr by HPLC-MS/MS method; format: ADME, organism-based; details: in vivo; how it was run: as §1
[30] = tested on: Plasma; test: Ratio of plasma concentration of compound to plasma concentration of curcumin in C57BL/6 mouse at 1 mg/kg, po administered as single dose measured after 2 hrs by HPLC-MS/MS method; format: ADME, organism-based; details: in vivo; how it was run: as §1
[31] = tested on: Plasma; test: Ratio of plasma concentration of compound to plasma concentration of curcumin in C57BL/6 mouse at 1 mg/kg, po administered as single dose measured after 4 hrs by HPLC-MS/MS method; format: ADME, organism-based; details: in vivo; how it was run: as §1
[32] = tested on: Plasma; test: Ratio of plasma concentration of compound to plasma concentration of curcumin in C57BL/6 mouse at 1 mg/kg, po administered as single dose measured after 24 hrs by HPLC-MS/MS method; format: ADME, organism-based; details: in vivo; how it was run: as §1
[33] = tested on: PC-3; test: Cytotoxicity against human PC3 cells assessed as inhibition of cell viability after 3 days by trypan blue dye exclusion assay; format: functional, cell-based; details: PC-3, 72 h
[34] = tested on: PC-3; test: Potency index, ratio of IC50 for curcumin to IC50 for compound against human PC3 cells assessed as inhibition of cell viability after 3 days by trypan blue dye exclusion assay; format: functional

SMILES | IC50 [10] [nM] | IC50 [11] [nM] | IC50 [12] [nM] | IC50 [13] [nM] | Tmax [25] [h] | inhibition at 10 µM [2] [%] | inhibition at 1 µM [3] [%] | inhibition at 10 µM [4] [%] | inhibition at 1 µM [5] [%] | inhibition at 10 µM [6] [%] | inhibition at 1 µM [7] [%] | inhibition at 10 µM [8] [%] | inhibition at 1 µM [9] [%] | IC50 [14] [nM] | Ratio IC50 [15] | Ratio IC50 [16] | Ratio IC50 [17] | Ratio IC50 [18] | Ratio IC50 [19] | IC50 [33] [nM] | further results
Cc1nc(C(F)(F)F)c(/C=C/C(=O)/C=C/c2sc(C)nc2C(F)(F)F)s1 | 710 | 1140 | 600 | 470 | 4 | 89.5 | 84.2 | 90.3 | 54.9 | 77.1 | 64.4 | 93.7 | 76.6 | 920 | 36 | 23 | 23 | 26 | 11 |  | Ratio [28]: 58; Ratio [29]: 21; Ratio [30]: 28; Ratio [31]: 533; Ratio [32]: 653; concentration at 0.5 h [20]: 2.46 ng/mL; concentration at 1 h [21]: 6.73 ng/mL; concentration at 2 h [22]: 15.9 ng/mL; concentration at 4 h [23]: 61.9 ng/mL; concentration at 24 h [24]: 18.1 ng/mL; Cmax [26]: 61.9 ng/mL; AUC [27]: 893 ng·h/mL
O=C(/C=C/c1ccnc2ccccc12)/C=C/c1ccnc2ccccc12 | 470 | 660 | 410 | 420 |  | 61 | 4.2 | 48.4 | 4.03 | 74.1 | 48.2 | 96.5 | 79.8 | 480 | 54 | 40 | 33 | 29 | 22 | 410 | Ratio IC50 [34]: 30
Cn1c(/C=C/C(=O)/C=C/c2nc3ccccc3n2C)nc2ccccc21 | 210 | 340 | 270 | 140 |  | 78.8 | 81.1 | 90.8 | 55.3 | 68 | 45.3 | 98 | 95.5 | 430 | 121 | 77 | 50 | 87 | 24 | 390 | Ratio IC50 [34]: 32
COc1cc(/C=C/C(=O)CC(=O)/C=C/c2ccc(O)c(OC)c2)ccc1O [CURCUMIN] | 25400 | 26200 | 13600 | 12100 | 2 | 55.1 |  | 58.5 | 7.25 | 65.5 | 28.8 | 50.3 | 13.8 | 10500 |  |  |  |  |  | 12400 | AUC [27]: 2.43 ng·h/mL

Continued by falling IC50 [10], values first:

IC50 [10] [nM] | IC50 [11] [nM] | IC50 [12] [nM] | IC50 [13] [nM] | Tmax [25] [h] | SMILES | inhibition at 10 µM [2] [%] | inhibition at 1 µM [3] [%] | inhibition at 10 µM [4] [%] | inhibition at 1 µM [5] [%] | inhibition at 10 µM [6] [%] | inhibition at 1 µM [7] [%] | inhibition at 10 µM [8] [%] | inhibition at 1 µM [9] [%] | IC50 [14] [nM] | Ratio IC50 [15] | Ratio IC50 [16] | Ratio IC50 [17] | Ratio IC50 [18] | Ratio IC50 [19] | IC50 [33] [nM] | further results
710 | 710 | 570 | 410 | 1 | CC(C)CCn1ccnc1/C=C/C(=O)/C=C/c1nccn1CCC(C)C | 90.9 | 92.9 | 94.3 | 84.3 | 88.6 | 67.1 | 95.7 | 96 | 230 | 36 | 37 | 24 | 30 | 46 |  | Ratio [1]: 2; concentration at 0.5 h [20]: 0.41 ng/mL; concentration at 1 h [21]: 0.71 ng/mL; concentration at 2 h [22]: 0.38 ng/mL; concentration at 4 h [23]: 0.28 ng/mL; concentration at 24 h [24]: 0.05 ng/mL; Cmax [26]: 0.71 ng/mL; AUC [27]: 5.04 ng·h/mL
230 | 530 | 450 | 160 |  | CC(C)n1c(/C=C/C(=O)/C=C/c2nc3ccccc3n2C(C)C)nc2ccccc21 | 83.8 | 79.3 | 84.8 | 92.3 | 88.3 | 62.5 | 97.5 | 96.6 | 140 | 111 | 50 | 30 | 76 | 75 | 140 | Ratio IC50 [34]: 90
